# IDH1 mut inh: blocks human IDH1 R132H reductase activity. diaphorase/resazurin fluorescence, 60 min. 70,000 compounds, 0.18% hits. O75874. inhibition, % at 10 µM; in the data active = inhibition above about 34%; inconclusive = no clear call, values can overlap the other calls; inactive = below about 11%;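 also: 0% = DMSO and 100% = no enzyme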
# GASC1 inh: KDM4C (human) demethylase inhibition; AID 720574; 96,000 compounds, 0.15% hits; GST-KDM4C 2-372, H3K9me3 peptide, LANCE TR-FRET; Q9H3R0; inhibition, % at 12.5 µM;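 active = mean replicate inhibition above about 25%, with at least 55% of replicates also reaching it, limit read from the data, passing the limit was not always enough; inconclusive = only one of those two conditions met; inactive = neither condition met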
# Target sequence (Q9H3R0 2-372 limits assumed): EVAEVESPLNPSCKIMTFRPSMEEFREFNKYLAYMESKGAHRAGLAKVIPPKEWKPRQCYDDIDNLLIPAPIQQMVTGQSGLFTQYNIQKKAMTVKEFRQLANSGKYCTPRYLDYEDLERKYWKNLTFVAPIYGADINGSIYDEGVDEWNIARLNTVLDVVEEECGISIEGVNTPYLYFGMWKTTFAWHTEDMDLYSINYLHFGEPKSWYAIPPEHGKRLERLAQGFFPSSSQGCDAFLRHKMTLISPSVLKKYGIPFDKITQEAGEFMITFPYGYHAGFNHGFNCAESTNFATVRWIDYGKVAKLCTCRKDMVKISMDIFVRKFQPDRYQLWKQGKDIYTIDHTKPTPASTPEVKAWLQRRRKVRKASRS
#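 Material: GST-tagged GASC-1 (JMJD2C) catalytic fragment, aa 2-372 / Quantity: enzyme final amount 10 nM / Medium: HEPES buffer, pH 7.5, plus ascorbate / Doses: one test concentration per compound / Incubation: 30 min reaction, 60 min detection, RT / Measured by: LANCE TR-FRET / Read-out: inhibition from TR-FRET ratio decrease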
# Pf Dd2 inh: P. falciparum Dd2 growth inhibition; SYBR Green, 72 h; stronger effect = lower value; activity change, % at 10 µM; 94,000 compounds, 2.3% hits; AID 1159554; in the data active = activity change below about -80%; inconclusive = no clear call, values can overlap the other calls
# T cruzi growth-1: blocks T. cruzi growth in NIH3T3 culture; AID 624255; inhibition, % at 8.34 µM; 77,000 compounds, 5.9% hits; T. cruzi beta-gal in NIH3T3, GalScreen luminescence, 90 h;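 active = mean inhibition above about 93%, with at least 55% of replicates each passing it, limit read from the data, passing the limit was not always enough; inconclusive = only one of those two conditions holds; inactive = neither condition holds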
# T cruzi growth-2: Trypanosoma cruzi proliferation inhibition. shares compounds with T cruzi growth-1. T. cruzi beta-gal in NIH3T3, GalScreen luminescence, 90 h. inhibition, % at 8.35 µM. 5,600 compounds, 72% hits. AID 651739;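 active = mean replicate inhibition above about 95% and at least 55% of replicates individually reaching it, limit read from the data; inconclusive = only one of the two criteria is met; inactive = neither criterion is met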
# T cruzi growth-3: blocks T. cruzi growth in NIH3T3 host cells | T. cruzi beta-gal in NIH3T3, GalScreen luminescence, 90 h | inhibition, % at 2.09 µM | AID 651740 | shares compounds with T cruzi growth-1 | 5,600 compounds, 21% hits;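 active = mean inhibition above about 95%, with at least 55% of replicates also reaching it, limit read from the data; inconclusive = meets just one of the two conditions; inactive = meets neither condition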;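 also: plate controls were neutral control median for no effect and positive control median for full effect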
# NIH3T3 tox: kills mouse NIH/3T3 fibroblasts; shares compounds with T cruzi growth-1; NIH/3T3 viability, CellTiter-Glo ATP luminescence, 90 h; cytotoxicity (signal decrease), % at 8.35 µM; 5,600 compounds, 14% hits; AID 651742;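 active = mean signal decrease across replicates above about 35% based on untreated-well scatter, with enough replicates individually passing, limit read from the data; inconclusive = no rule stated though some were filed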;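 also: 0% = median of neutral control wells and 100% = median of positive control wells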
# NIH3T3 tox 2: kills mouse NIH/3T3 fibroblasts | shares compounds with T cruzi growth-1 | NIH/3T3 viability, CellTiter-Glo ATP luminescence, 90 h | inhibition, % at 24.9 µM | 5,600 compounds, 56% hits | AID 651744;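 active = mean loss of cell viability signal at or above a set limit, and enough replicates individually reaching it; inconclusive = meets only the mean limit or only the replicate share; inactive = meets neither condition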;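 also: 0% = median of neutral control wells and 100% = median of positive control wells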
# * hit, by the source's call; ? = inconclusive; · = no result given. Hits are enriched below; roughly 5.8% of the tested compounds scored in any of these assays.
SMILES,IDH1 mut inh,GASC1 inh,Pf Dd2 inh,T cruzi growth-1,T cruzi growth-2,T cruzi growth-3,NIH3T3 tox,NIH3T3 tox 2
C[C@@H]1CN([C@@H](C)CO)C(=O)c2cccc(NC(=O)c3ccncc3)c2O[C@H]1CN(C)Cc1ccc2c(c1)OCO2,0,3,-8,103*,97*,92,-3,27*
C[C@@H]1CCCCO[C@@H](CN(C)Cc2ccc(Cl)c(Cl)c2)[C@@H](C)CN([C@@H](C)CO)C(=O)c2cc(NC(=O)Cc3ccccc3)ccc2O1,0,1,-52,98*,106*,76,-7,-14
Cc1ccc(-c2ccc([C@@H]3[C@H]4CN(S(=O)(=O)c5cccc(C)c5)CCCCN4[C@H]3CO)cc2)cc1,·,·,-4,?,104*,83,21,46*
COc1ccc(S(=O)(=O)N(C)C[C@@H]2OCCCC[C@H](C)Oc3ccc(NC(=O)C4CCCCC4)cc3C(=O)N([C@H](C)CO)C[C@H]2C)cc1,1,0,-86*,99*,64,39,20,?
C[C@H]1CN([C@@H](C)CO)C(=O)c2cccc(NC(=O)c3ccc(-c4nccs4)cc3)c2O[C@@H]1CN(C)Cc1ccc(C(F)(F)F)cc1,-1,-2,-71,109*,95,87,-4,84*
N#Cc1c(NC(=O)c2cc3nc(-c4ccco4)cc(C(F)(F)F)n3n2)sc2c1CCC2,0,·,·,·,·,·,·,·
COc1cccc(-c2ccc([C@H]3[C@@H](CO)N4CCCCN(Cc5cncnc5)C[C@H]34)cc2)c1,·,2,4,99*,108*,65,27,45*
C[C@H](O)C#Cc1ccc([C@@H]2[C@H](CO)N3CCCCN(S(=O)(=O)c4ccccc4)C[C@@H]23)cc1,·,2,-21,114*,19,13,-1,19
COc1ccc(-c2cnc3c(c2)C(=O)N([C@@H](C)CO)C[C@H](C)[C@@H](CN(C)S(=O)(=O)c2ccc(OC)cc2)O3)cc1,-8,-1,-37,105*,104*,58,9,?
C[C@H](CO)N1C[C@H](C)[C@@H](CN(C)S(=O)(=O)c2ccc(F)cc2)Oc2ncc(/C=C/c3ccccc3)cc2C1=O,·,-3,-66,85*,103*,49,-1,-1
C[C@H](CO)N1C[C@H](C)[C@@H](CN(C)Cc2ccccc2)OCCCC[C@H](C)Oc2ccc(NC(=O)NC3CCCCC3)cc2C1=O,·,-1,-14,?,?,54,15,48*
OC[C@@H]1[C@H](c2ccc(C3=CCCC3)cc2)[C@H]2CN(Cc3cncnc3)CCCCN12,·,-1,-27,?,88,69,14,46*
COc1ccc(-c2cc(C(F)F)n3ncc(C(=O)N(C)Cc4cnn(C)c4C)c3n2)cc1,0,·,·,·,·,·,·,·
C[C@@H]1CCCCO[C@H](CN(C)C(=O)Nc2ccc(C(F)(F)F)cc2)[C@H](C)CN([C@@H](C)CO)C(=O)c2cc(NS(=O)(=O)c3ccc(F)cc3)ccc2O1,-1,0,-46,79,·,·,·,·
CO[C@H]1CN(C)C(=O)c2cc(NC(=O)NC3CCCCC3)ccc2OC[C@H](C)N(CCc2ccccc2)C[C@@H]1C,1,2,-34,86,·,·,·,·
CS(=O)(=O)N1N=C(c2cccc(NS(=O)(=O)c3ccccc3)c2)CC1c1ccco1 (stereo unspecified),-1,·,·,·,·,·,·,·
COc1ccc(S(=O)(=O)Nc2ccc3c(c2)CC(=O)N([C@H](C)CO)C[C@H](C)[C@@H](CN(C)Cc2ccc4c(c2)OCO4)O3)cc1,2,1,-25,?,108*,62,-17,-5
C[C@@H]1CN([C@@H](C)CO)S(=O)(=O)c2ccc(C#CCN(C)C)cc2O[C@@H]1CN(C)Cc1ccccn1,-3,8,-30,?,82,68,31,28*
COCC(=O)N1[C@@H](C#N)[C@H](c2ccc(C#Cc3ccccc3F)cc2)[C@@H]1CO,·,0,-8,101*,103*,7,-7,7
C[C@@H]1CCCCO[C@@H](CN(C)CC2CCCCC2)[C@H](C)CN([C@H](C)CO)C(=O)c2cc(NC(=O)c3ccccc3)ccc2O1,·,-1,-70,117*,112*,?,20,105*
C[C@@H]1CCCCO[C@@H](CN(C)Cc2ccc(Cl)c(Cl)c2)[C@@H](C)CN([C@H](C)CO)C(=O)c2cc(NC(=O)Nc3ccc4c(c3)OCO4)ccc2O1,0,-4,39,104*,104*,69,8,-8
C[C@H](CO)N1C[C@H](C)[C@H](CN(C)S(C)(=O)=O)Oc2ncc(C#Cc3cccc(F)c3)cc2C1=O,·,0,-3,·,·,·,·,·
COc1ccc(NC(=O)Nc2ccc3c(c2)C(=O)N([C@@H](C)CO)C[C@@H](C)[C@H](CN(C)S(=O)(=O)c2ccc(OC)cc2)OCCCC[C@@H](C)O3)cc1,-1,0,-57,84,·,·,·,·
COc1cccc(C#Cc2ccc3c(c2)O[C@H](CN(C)C(C)=O)[C@H](C)CN([C@H](C)CO)S3(=O)=O)c1,0,-2,-55,63,·,·,·,·
CCn1c(SCc2nc3ccccc3c(=O)[nH]2)nnc1-c1cc2cccc(OC)c2o1,0,·,·,·,·,·,·,·
C[C@H]1CCCCO[C@H](CN(C)C(=O)Nc2cccc3ccccc23)[C@@H](C)CN([C@@H](C)CO)C(=O)c2cc(NC(=O)Nc3ccc(F)cc3)ccc2O1,·,-2,8,17,·,·,·,·
Cc1ccc2oc(C(=O)Nc3sc4c(c3C(=O)NC3CCS(=O)(=O)C3)CCC4)c(C)c2c1 (stereo unspecified),1,·,·,·,·,·,·,·
COc1ccc(NC(=O)N(C)C[C@@H]2OCCCC[C@H](C)Oc3ccc(NC(=O)c4ccccc4)cc3C(=O)N([C@H](C)CO)C[C@@H]2C)cc1,1,3,?,42,·,·,·,·

# Screening results as filed in PubChem BioAssay.
